Each block holds one molecule with its values, some of them ahead of it. Activity calls are given as the source filed them. No cut-off for these calls is given here.
Columns and labels:
[1] = molecular target: T1, Glycogen phosphorylase, muscle form (Oryctolagus cuniculus) (UniProt P00489); assay: Inhibition of rabbit muscle glycogen phosphorylase b at 312.5 uM by Lineweaver-Burke plot analysis
T1 sequence (whole entry): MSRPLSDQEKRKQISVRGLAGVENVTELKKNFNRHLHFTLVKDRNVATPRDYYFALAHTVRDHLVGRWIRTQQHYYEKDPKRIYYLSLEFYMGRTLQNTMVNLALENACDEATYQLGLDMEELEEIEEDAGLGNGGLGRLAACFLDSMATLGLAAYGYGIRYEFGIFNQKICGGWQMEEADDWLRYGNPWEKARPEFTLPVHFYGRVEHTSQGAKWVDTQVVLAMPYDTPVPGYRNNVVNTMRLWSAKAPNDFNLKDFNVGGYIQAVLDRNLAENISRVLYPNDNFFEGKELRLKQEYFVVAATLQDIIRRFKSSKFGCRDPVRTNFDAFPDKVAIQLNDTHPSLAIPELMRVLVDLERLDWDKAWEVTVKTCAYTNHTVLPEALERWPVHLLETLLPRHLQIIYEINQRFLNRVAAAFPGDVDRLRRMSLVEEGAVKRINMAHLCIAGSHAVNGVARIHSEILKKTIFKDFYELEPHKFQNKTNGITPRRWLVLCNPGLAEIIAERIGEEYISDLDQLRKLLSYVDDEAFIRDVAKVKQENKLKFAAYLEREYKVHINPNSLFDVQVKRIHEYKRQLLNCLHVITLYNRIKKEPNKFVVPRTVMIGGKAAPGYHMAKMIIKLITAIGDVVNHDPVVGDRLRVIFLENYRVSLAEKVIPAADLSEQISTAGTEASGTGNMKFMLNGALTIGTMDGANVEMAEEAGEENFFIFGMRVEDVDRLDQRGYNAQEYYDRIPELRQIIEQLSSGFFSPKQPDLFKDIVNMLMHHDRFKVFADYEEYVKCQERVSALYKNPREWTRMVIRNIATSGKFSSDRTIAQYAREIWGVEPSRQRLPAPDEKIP
Outline: (§1)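 Glycogen phosphorylase b isolated from rabbit skeletal muscle (Fischer–Krebs method with dithiothreitol in place of L-cysteine), recrystallized at least three times. Assayed in glycogen-synthesis direction with α-D-glucose-1-phosphate 2–20 mM, glycogen 1% w/v and AMP 1 mM held constant. Inhibitors were dissolved in DMSO and diluted into 50 mM triethanolamine, 1 mM EDTA, 1 mM DTT, keeping final DMSO below 1%. Activities were analysed as Lineweaver–Burk plots by nonlinear fitting.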

[2] = molecular target: T2, Glycogen phosphorylase, muscle form (Oryctolagus cuniculus, UniProt P00489)
T2 sequence (P00489 whole entry): T1 sequence (whole entry)

[3] = molecular target: T1, Glycogen phosphorylase, muscle form (Oryctolagus cuniculus); assay: Inhibition of rabbit muscle glycogen phosphorylase b at 625 uM by Lineweaver-Burke plot analysis; outline: as §1
[4] = Solubility in DMSO; type: physicochemical
[5] = molecular target: T2, Glycogen phosphorylase, muscle form; assay: Inhibition of rabbit muscle glycogen phosphorylase b by Lineweaver-Burke plot analysis; outline: as §1

- inhibition [1]: inactive
SMILES: COc1ccc(/C(=N/O)S[C@@H]2O[C@H](CO)[C@@H](O)[C@H](O)[C@H]2O)cc1

- Ki [2]: 48 µM
SMILES: OC[C@H]1O[C@]2(ON=C(c3ccc(F)cc3)S2)[C@H](O)[C@@H](O)[C@@H]1O

- Ki [2]: 8.2 µM
SMILES: COc1ccc(C2=NO[C@]3(O[C@H](CO)[C@@H](O)[C@H](O)[C@H]3O)S2)cc1

- inhibition [3]: inactive
SMILES: OC[C@H]1O[C@@]2(ON=C(c3ccncc3)S2)[C@H](O)[C@@H](O)[C@@H]1O

- inhibition [3]: inactive
SMILES: OC[C@H]1O[C@@H](S/C(=N\O)c2ccncc2)[C@H](O)[C@@H](O)[C@@H]1O

- solubility [4]: Insoluble
SMILES: OC[C@H]1O[C@@H](S/C(=N\O)c2ccc(-c3ccccc3)cc2)[C@H](O)[C@@H](O)[C@@H]1O

- IC50 [5]: > 10000 µM
SMILES: O=[N+]([O-])c1ccc(/C(=N/O)S[C@@H]2O[C@H](CO)[C@@H](O)[C@H](O)[C@H]2O)cc1

- IC50 [5]: 700 µM
SMILES: N#Cc1ccc(C2=NO[C@]3(O[C@H](CO)[C@@H](O)[C@H](O)[C@H]3O)S2)cc1

- inhibition [3]: inactive
SMILES: N#Cc1ccc(/C(=N/O)S[C@@H]2O[C@H](CO)[C@@H](O)[C@H](O)[C@H]2O)cc1

- Ki [2]: 1800 µM
SMILES: N#Cc1ccc(/C(=N\O)N[C@@H]2O[C@H](CO)[C@@H](O)[C@H](O)[C@H]2O)cc1

- IC50 [5]: 250 µM
SMILES: OC[C@H]1O[C@]2(ON=C(c3ccc(-c4ccccc4)cc3)S2)[C@H](O)[C@@H](O)[C@@H]1O

- solubility [4]: Insoluble
SMILES: OC[C@H]1O[C@@H](S/C(=N\O)c2ccc3ccccc3c2)[C@H](O)[C@@H](O)[C@@H]1O

- IC50 [5]: 250 µM
SMILES: O=[N+]([O-])c1ccc(C2=NO[C@]3(O[C@H](CO)[C@@H](O)[C@H](O)[C@H]3O)S2)cc1

- inhibition [3]: inactive
SMILES: O=[N+]([O-])c1ccc(/C(=N\O)N[C@@H]2O[C@H](CO)[C@@H](O)[C@H](O)[C@H]2O)cc1

From ChEMBL document CHEMBL1152413, “Glucose-based spiro-heterocycles as potent inhibitors of glycogen phosphorylase” (Bioorg Med Chem, 2009)
